According to ChEMBL document CHEMBL1128217, “Synthesis, structure-affinity relationships, and biological activities of ligands binding to retinoic acid receptor subtypes” (J Med Chem, 1995):

Columns and labels:
F9 [1] = assay: In vitro promotion of plasminogen activator secretion from F9 (murine teratocarcinoma) cells.; format: functional, cell-based; details: Mus musculus
Outline: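 F9 murine teratocarcinoma cells grown in DMEM with 15% fetal bovine serum, exposed 3 days to a range of retinoid concentrations. Differentiation quantified by plasminogen activator secretion; AC50 (concentration giving half-maximal secretion) obtained by nonlinear regression.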

[2] = target: T1, Retinoic acid receptor gamma (Homo sapiens, UniProt P13631); assay: Binding affinity to retinoic acid receptor (RAR) gamma using [3H]CD 367 as radioligand
T1 sequence (P13631 whole entry): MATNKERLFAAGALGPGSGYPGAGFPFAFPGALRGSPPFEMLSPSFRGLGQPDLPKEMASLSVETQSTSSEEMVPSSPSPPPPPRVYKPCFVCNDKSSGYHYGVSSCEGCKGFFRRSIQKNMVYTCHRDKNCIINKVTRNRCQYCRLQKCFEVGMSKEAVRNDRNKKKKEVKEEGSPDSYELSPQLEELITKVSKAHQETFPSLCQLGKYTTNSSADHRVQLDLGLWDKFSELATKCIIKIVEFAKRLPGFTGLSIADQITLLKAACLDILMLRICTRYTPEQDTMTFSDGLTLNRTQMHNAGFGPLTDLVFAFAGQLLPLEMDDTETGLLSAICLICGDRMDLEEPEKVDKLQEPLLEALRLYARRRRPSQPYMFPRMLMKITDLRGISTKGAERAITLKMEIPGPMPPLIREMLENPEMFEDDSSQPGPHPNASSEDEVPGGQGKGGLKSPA

[3] = target: T2, Retinoic acid receptor alpha (Homo sapiens, UniProt P10276); assay: Binding affinity to retinoic acid receptor alpha using [3H]CD 367 as radioligand
T2 sequence (P10276 whole entry): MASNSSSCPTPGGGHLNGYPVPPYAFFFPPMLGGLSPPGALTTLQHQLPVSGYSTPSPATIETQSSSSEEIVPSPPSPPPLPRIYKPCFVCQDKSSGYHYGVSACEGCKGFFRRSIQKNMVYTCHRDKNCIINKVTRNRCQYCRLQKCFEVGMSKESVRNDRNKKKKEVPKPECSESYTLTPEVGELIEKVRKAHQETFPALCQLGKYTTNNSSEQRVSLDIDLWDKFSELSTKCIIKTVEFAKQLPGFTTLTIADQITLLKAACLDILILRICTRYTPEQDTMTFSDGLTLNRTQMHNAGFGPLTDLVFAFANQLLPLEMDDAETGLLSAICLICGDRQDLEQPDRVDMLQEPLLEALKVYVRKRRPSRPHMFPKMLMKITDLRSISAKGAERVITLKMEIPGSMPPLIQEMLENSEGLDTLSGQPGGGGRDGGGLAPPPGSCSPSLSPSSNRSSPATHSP

[4] = target: T3, Retinoic acid receptor beta (Homo sapiens, UniProt P10826); assay: Binding affinity to retinoic acid receptor beta using [3H]CD 367 as radioligand
T3 sequence (P10826 whole entry): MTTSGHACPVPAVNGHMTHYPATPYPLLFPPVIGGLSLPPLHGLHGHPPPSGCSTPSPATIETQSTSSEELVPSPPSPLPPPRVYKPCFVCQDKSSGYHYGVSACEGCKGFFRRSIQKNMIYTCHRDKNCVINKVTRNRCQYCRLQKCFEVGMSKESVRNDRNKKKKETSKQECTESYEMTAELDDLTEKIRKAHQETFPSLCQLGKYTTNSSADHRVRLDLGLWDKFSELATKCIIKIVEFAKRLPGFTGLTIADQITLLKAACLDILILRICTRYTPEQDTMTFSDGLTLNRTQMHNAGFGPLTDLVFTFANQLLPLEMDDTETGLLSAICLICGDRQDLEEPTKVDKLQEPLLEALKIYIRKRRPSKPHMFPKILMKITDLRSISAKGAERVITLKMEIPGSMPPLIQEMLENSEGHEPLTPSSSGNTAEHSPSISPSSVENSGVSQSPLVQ

F9 [5] = assay: Compound was evaluated for its inhibitory activity against F9 murine teratocarcinoma cell differentiation;NA=not active; format: functional, cell-based, Mus musculus
F9 [6] = assay: Compound was evaluated for its inhibitory activity against F9 murine teratocarcinoma cell differentiation; format: functional, cell-based; details: Mus musculus
F9 [7] = assay: Compound was evaluated for its inhibitory activity against F9 murine teratocarcinoma cell differentiation; NA=not active; format: functional, cell-based, Mus musculus

| SMILES | AC50 (F9 [1]) [nM] | Ki [2] [nM] | Ki [3] [nM] | Ki [4] [nM] | AC50 (F9 [5]) | IC50 (F9 [6]) [nM] | IC50 (F9 [5]) | AC50 (F9 [7]) |
| --- | --- | --- | --- | --- | --- | --- | --- | --- |
| O=C(O)c1ccc(/C=C/c2ccc(O)c(C34CC5CC(CC(C5)C3)C4)c2)cc1 | 1 | 20 | 610 | 70 |  |  |  |  |
| COc1ccc(-c2ccc3cc(C(=O)O)ccc3c2)cc1C12CC3CC(CC(C3)C1)C2 | 37 |  | 1100 | 34 |  |  |  |  |
| C/C(=C\c1ccc(C(=O)O)cc1)c1ccc(O)c(C(C)(C)C)c1 |  | 85 | 834 | 105 | Not Active | 700 |  |  |
| COc1ccc(/C(C)=C/c2ccc(C(=O)O)cc2)cc1C1(C)CCCCC1 | 30 | 29 | 420 | 17 |  |  |  |  |
| O=C(O)c1ccc2cc(-c3ccc(O)c(C45CC6CC(CC(C6)C4)C5)c3)ccc2c1 [O-DEMETHYLATED ADAPALENE] | 33 |  | 6500 | 2480 |  |  |  |  |
| COc1ccc(-c2ccc3cc(C(=O)O)ccc3c2)cc1C(C)(C)C | 200 | 426 | 6500 | 36 |  |  |  |  |
| O=C(O)c1ccc2cc(-c3ccc(C(O)CO)c(C45CC6CC(CC(C6)C4)C5)c3)ccc2c1 (centres undefined) | 73 | 153 | > 10000 | 288 |  |  |  |  |
| C/C(=C\c1ccc(C(=O)O)cc1)c1ccc(O)c(C23CC4CC(CC(C4)C2)C3)c1 | 66 | 53 | 1140 | 1240 |  |  |  |  |
| COc1ccc(-c2ccc3cc(C(=O)O)ccc3c2)cc1C1(C)CCCCC1 | 150 | 160 | 1120 | 26 |  |  |  |  |
| CC1(c2cc(-c3ccc4cc(C(=O)O)ccc4c3)ccc2O)CCCCC1 | 175 | 121 | > 10000 | 660 |  |  |  |  |
| CC1(C)CCOc2ccc(-c3ccc4cc(C(=O)O)ccc4c3)cc21 | 300 | 860 | 8500 | 210 |  |  |  |  |
| O=C(O)c1ccc2cc(-c3ccc(C(=O)O)c(C45CC6CC(CC(C6)C4)C5)c3)ccc2c1 | 2000 | > 10000 | > 10000 | > 10000 |  |  |  |  |
| O=C(O)c1ccc2cc(-c3ccc(CC(O)CO)c(C45CC6CC(CC(C6)C4)C5)c3)ccc2c1 (centres undefined) | 100 | 34 | > 10000 | 158 |  |  |  |  |
| C/C(=C\c1ccc(C(=O)O)cc1)c1ccc(O)c(C2(C)CCCCC2)c1 | 300 | 27 | 1060 | 90 |  |  |  |  |
| C/C(=C\c1ccc(C(=O)O)cc1)c1ccc2c(c1)C(C)(C)CCC2(C)C | 0.78 |  |  |  |  |  |  |  |
| CC1(C)CCC(C)(C)c2cc3cc(-c4ccc(C(=O)O)cc4)ccc3cc21 | 0.46 | 2 | 5.3 | 3 |  |  |  |  |
| O=C(O)c1ccc2cc(-c3ccc(CCCO)c(C45CC6CC(CC(C6)C4)C5)c3)ccc2c1 | 7.5 | 72 | 695 | 21 |  |  |  |  |
| O=C(O)c1ccc2cc(-c3ccc(CO)c(C45CC6CC(CC(C6)C4)C5)c3)ccc2c1 | 460 | 386 | > 10000 | 156 |  |  |  |  |
| O=C(O)c1ccc2cc(-c3ccc(OCC(O)CO)c(C45CC6CC(CC(C6)C4)C5)c3)ccc2c1 (centres undefined) | 83 | 151 | 5000 | 89 |  |  |  |  |
| COc1ccc(/C(C)=C/c2ccc(C(=O)O)cc2)cc1C12CC3CC(CC(C3)C1)C2 | 100 | 95 | 460 | 105 |  |  |  |  |
| CC(C)(C)c1cc(-c2ccc3cc(C(=O)O)ccc3c2)ccc1O |  | 200 | > 10000 | 3550 | Not Active |  | Not Active |  |
| COc1ccc(/C(C)=C/c2ccc(C(=O)O)cc2)cc1C(C)(C)C | 30 | 13 | 130 | 12 |  |  |  |  |
| CC1=C(/C=C/C(C)=C/C=C/C(C)=C/C(=O)O)C(C)(C)CCC1 [TRETINOIN] | 200 |  |  |  |  |  |  |  |
| CC1(C)CCC(C)(C)c2cc(-c3ccc4cc(C(=O)O)ccc4c3)ccc21 | 15 | 40 | 580 | 13 |  |  |  |  |
| CCCCCCOc1ccc(-c2ccc3cc(C(=O)O)ccc3c2)cc1C12CC3CC(CC(C3)C1)C2 |  | > 10000 | > 10000 | > 10000 |  |  |  | Not Active |
